Assay results taken from ChEMBL document CHEMBL1275361, “Synthesis and evaluation of 5-substituted 9-hydroxypyrrolo[3,4-c]carbazole-1,3(2H,6H)-diones as check point 1 kinase inhibitors” (Bioorg Med Chem, 2010).
Calls of active or inactive are those of the source. The calls are words filed in the database; no cut-off is given here.

How the values were obtained:
[1] = target: T1, Serine/threonine-protein kinase Chk1 (Homo sapiens, UniProt O14757); experiment: Inhibition of human recombinant Chk1
T1 sequence (O14757 whole entry): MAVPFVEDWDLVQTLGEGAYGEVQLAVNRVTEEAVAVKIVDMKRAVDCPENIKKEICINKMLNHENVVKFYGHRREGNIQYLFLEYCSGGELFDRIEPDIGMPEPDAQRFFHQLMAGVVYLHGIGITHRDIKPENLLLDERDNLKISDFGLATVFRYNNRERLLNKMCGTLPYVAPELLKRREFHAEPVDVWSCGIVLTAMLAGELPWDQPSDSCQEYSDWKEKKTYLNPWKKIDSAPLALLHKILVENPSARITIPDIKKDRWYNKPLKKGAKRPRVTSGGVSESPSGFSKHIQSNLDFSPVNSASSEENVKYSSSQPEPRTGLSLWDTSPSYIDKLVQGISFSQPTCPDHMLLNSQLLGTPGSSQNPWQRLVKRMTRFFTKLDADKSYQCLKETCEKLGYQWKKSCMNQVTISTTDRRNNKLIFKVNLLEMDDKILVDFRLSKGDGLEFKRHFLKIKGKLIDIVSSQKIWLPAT
In short: (§1)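 Chk1 activity measured by K-LISA checkpoint kit ELISA, following phosphorylation of a Cdc25 substrate peptide. Absorbance read at 450/540 nm. Inhibition calculated from activity with versus without compound. IC50 is the concentration inhibiting peptide phosphorylation. Values are the mean of three separate determinations.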

ML-1a = experiment: Cytotoxicity against human ML-1a cells up to 10 uM after 48 hrs; assay type: functional, cell-based
In short: (§2)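 Cells grown in RPMI 1640 with 10% FBS at 37 °C, 5% CO2. Exponentially growing cells seeded, treated after 24 h with compound for 48 h. Viability read by CCK-8 (2 h development, absorbance 450 nm), expressed as percent of untreated control. Three separate experiments, each in triplicate.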

CCRF-CEM = experiment: Cytotoxicity against human CCRF-CEM cells up to 10 uM after 48 hrs; assay type: functional, cell-based; in short: as §2
HeLa = experiment: Cytotoxicity against human HeLa cells assessed as potentiation of SN-38-induced induction of DNA damaging activity at 5 uM after 48 hrs; assay type: functional
In short: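 HeLa cells kept in MEM with 10% FBS and 1% nonessential amino acids at 37 °C, 5% CO2. Seeded cells treated after 24 h with SN-38, with or without test compound, for 48 h. Live cells measured by CCK-8 (2 h, A450), viability as percent of untreated control. Three experiments in triplicate.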

[2] = target: T2, Serine/threonine-protein kinase Chk1 (Homo sapiens) (UniProt O14757); experiment: Inhibition of human recombinant Chk1 at 10 uM; in short: as §1
T2 sequence (whole entry): T1 sequence (O14757 whole entry)

[3] = target: T3, Calcium/calmodulin-dependent protein kinase type IV (Homo sapiens) (UniProt Q16566); experiment: Inhibition of CAMK4 at 0.1 uM
T3 sequence (whole entry): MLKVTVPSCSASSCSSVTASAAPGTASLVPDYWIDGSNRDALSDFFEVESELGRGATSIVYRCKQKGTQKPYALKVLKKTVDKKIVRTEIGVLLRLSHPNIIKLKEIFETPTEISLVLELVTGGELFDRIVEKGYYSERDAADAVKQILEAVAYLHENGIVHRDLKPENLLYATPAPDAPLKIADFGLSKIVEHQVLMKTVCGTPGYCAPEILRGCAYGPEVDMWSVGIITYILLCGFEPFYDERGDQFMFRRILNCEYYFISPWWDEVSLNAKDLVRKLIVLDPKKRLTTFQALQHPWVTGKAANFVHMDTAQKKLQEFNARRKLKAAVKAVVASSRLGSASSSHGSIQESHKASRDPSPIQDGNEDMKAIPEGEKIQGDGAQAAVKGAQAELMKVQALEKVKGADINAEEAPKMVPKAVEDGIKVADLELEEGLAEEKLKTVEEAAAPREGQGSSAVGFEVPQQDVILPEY
In short: (§3)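 Kinase panel run per ProfilerPro kit protocol. Compounds preincubated with enzyme 15 min at room temperature. Reaction started with peptide substrate (fixed 1.5 µM) and ATP at apparent Km, run 90 min, then stopped with termination buffer. Tested in duplicate. Read by microfluidic mobility-shift (Caliper), with product/(product+substrate) ratio as signal.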

[4] = target: Serine/threonine-protein kinase MARK1 (Homo sapiens) (UniProt Q9P0L2); experiment: Inhibition of MARK1 at 0.1 uM; in short: as §3
[5] = target: T4, 5'-AMP-activated protein kinase subunit beta-1 (Homo sapiens) (UniProt Q9Y478); experiment: Inhibition of AMPK at 0.1 uM; in short: as §3
T4 sequence (whole entry): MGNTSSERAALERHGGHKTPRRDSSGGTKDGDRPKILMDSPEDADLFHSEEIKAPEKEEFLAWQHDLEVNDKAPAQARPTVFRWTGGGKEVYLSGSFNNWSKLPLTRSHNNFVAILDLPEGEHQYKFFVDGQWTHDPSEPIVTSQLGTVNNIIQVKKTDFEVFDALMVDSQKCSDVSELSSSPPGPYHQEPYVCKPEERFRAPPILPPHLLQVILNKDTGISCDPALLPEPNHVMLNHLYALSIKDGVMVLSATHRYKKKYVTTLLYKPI

[6] = target: T5, Serine/threonine-protein kinase D2 (Homo sapiens) (UniProt Q9BZL6); experiment: Inhibition of PKD2 at 0.1 uM; in short: as §3
T5 sequence (whole entry): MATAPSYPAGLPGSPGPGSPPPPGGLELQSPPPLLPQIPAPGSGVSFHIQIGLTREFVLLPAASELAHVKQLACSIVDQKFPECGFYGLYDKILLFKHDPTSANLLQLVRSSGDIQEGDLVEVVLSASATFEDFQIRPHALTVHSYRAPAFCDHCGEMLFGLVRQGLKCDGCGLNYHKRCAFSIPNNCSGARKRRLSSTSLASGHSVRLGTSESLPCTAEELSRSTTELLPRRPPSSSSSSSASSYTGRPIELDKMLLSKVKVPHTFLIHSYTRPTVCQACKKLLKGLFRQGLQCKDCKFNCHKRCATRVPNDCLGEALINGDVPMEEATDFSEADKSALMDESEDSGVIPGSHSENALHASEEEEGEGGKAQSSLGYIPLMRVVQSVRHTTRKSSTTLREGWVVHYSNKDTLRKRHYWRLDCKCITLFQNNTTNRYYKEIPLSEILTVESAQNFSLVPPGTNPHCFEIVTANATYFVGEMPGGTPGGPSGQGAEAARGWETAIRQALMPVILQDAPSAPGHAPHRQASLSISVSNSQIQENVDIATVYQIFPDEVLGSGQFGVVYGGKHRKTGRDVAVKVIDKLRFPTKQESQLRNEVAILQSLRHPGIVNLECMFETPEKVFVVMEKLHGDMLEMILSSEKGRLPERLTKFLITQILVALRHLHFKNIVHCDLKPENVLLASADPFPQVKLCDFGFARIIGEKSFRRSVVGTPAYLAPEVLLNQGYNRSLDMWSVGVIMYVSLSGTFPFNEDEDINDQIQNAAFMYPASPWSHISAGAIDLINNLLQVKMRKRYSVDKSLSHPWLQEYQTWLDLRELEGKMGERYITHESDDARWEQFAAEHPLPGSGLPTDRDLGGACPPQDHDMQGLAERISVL

[7] = target: Serine/threonine-protein kinase pim-2 (Homo sapiens) (UniProt Q9P1W9); experiment: Inhibition of PIM2 at 0.1 uM; in short: as §3
[8] = Inhibition of CAMK2 at 0.1 uM; in short: as §3
[9] = target: Serine/threonine-protein kinase Chk2 (Homo sapiens) (UniProt O96017); experiment: Inhibition of Chk2 at 0.1 uM; in short: as §3
[10] = target: T6, Aurora kinase A (Homo sapiens) (UniProt O14965); experiment: Inhibition of aurora A at 0.1 uM; in short: as §3
T6 sequence (whole entry): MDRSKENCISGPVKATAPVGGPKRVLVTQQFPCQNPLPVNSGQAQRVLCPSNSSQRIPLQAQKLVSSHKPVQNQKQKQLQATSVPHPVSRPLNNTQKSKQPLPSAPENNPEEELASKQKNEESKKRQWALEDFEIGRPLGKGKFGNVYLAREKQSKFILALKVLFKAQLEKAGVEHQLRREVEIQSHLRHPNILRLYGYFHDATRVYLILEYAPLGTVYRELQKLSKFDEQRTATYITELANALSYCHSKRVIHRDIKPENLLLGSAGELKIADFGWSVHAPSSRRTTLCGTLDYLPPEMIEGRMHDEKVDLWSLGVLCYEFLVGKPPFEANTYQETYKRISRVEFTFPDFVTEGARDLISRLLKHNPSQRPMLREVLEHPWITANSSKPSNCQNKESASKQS

Serine/threonine-protein kinase pim-2 (Homo sapiens), sequence (Q9P1W9 whole entry, looked up): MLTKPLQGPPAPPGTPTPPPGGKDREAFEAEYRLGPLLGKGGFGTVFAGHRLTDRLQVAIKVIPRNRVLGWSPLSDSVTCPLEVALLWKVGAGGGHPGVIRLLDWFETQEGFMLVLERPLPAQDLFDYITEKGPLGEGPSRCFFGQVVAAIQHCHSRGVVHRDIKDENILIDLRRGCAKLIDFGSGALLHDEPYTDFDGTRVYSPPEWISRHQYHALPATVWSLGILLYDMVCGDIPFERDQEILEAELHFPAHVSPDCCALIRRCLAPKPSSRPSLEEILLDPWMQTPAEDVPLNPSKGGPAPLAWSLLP
Serine/threonine-protein kinase MARK1 (Homo sapiens), sequence (Q9P0L2 whole entry, looked up): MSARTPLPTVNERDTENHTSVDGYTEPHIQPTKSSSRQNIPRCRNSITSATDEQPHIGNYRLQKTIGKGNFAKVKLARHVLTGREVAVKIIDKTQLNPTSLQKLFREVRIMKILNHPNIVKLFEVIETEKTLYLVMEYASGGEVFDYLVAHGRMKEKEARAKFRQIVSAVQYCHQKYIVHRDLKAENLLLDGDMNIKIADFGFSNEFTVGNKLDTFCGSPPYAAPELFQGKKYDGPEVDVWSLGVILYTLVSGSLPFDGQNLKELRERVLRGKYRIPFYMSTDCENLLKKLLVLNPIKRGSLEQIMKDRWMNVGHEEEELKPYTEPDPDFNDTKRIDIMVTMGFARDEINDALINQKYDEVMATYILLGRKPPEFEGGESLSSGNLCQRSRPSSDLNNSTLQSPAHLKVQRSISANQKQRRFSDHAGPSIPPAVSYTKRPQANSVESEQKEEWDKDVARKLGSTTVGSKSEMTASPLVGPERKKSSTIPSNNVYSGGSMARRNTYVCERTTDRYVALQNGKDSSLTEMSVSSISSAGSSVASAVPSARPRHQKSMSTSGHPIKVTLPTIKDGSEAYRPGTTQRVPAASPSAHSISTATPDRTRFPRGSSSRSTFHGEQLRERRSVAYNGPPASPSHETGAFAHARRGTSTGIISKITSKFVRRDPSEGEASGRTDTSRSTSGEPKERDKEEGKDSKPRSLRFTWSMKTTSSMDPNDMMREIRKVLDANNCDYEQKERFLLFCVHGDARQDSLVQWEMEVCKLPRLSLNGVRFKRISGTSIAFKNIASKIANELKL
Serine/threonine-protein kinase Chk2 (Homo sapiens), sequence (O96017 whole entry): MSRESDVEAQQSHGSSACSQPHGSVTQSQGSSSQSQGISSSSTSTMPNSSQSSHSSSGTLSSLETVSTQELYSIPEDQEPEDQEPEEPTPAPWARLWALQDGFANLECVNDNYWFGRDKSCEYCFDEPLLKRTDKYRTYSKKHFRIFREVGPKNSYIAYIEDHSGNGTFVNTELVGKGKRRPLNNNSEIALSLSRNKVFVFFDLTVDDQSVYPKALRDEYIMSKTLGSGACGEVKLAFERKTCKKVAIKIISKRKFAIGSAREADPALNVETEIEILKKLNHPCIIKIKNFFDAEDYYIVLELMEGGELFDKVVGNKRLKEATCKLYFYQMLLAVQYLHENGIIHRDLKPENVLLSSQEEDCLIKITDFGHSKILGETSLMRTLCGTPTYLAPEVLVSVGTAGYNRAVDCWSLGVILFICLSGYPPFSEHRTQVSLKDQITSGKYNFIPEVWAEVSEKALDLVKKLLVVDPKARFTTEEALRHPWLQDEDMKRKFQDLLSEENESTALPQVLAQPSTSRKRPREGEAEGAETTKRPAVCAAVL

Structure (SMILES) | IC50 [1] [nM] | inhibition [2] [%] | Activity (ML-1a) | Activity (CCRF-CEM) | also measured
N=C(N)NCCNC(=O)c1cccc(CNC(=O)c2cc3c(c4c2[nH]c2ccc(O)cc24)C(=O)NC3=O)c1 | 2.8 | – | inactive | inactive | –
N=C(N)NCCNC(=O)c1cccc(CNC(=O)c2cc3c(c4c2[nH]c2ccccc24)C(=O)NC3=O)c1 | 123 | – | inactive | inactive | –
N#Cc1ccc(CNC(=O)c2cc3c(c4c2[nH]c2ccccc24)C(=O)NC3=O)cc1 | – | 46 | – | – | –
NC(=O)c1cccc(CNC(=O)c2cc3c(c4c2[nH]c2ccccc24)C(=O)NC3=O)c1 | 448 | 83 | inactive | inactive | inhibition [3]: Active; inhibition [4]: Active; inhibition [5]: Active; inhibition [6]: Active; inhibition [7]: Active; inhibition [8]: Active; inhibition [9]: Active; inhibition [10]: Active
N#Cc1cccc(CNC(=O)c2cc3c(c4c2[nH]c2ccccc24)C(=O)NC3=O)c1 | – | 48 | – | – | –
NCCNC(=O)c1cccc(CNC(=O)c2cc3c(c4c2[nH]c2ccccc24)C(=O)NC3=O)c1 | 336 | – | inactive | inactive | –
CN[C@@H]1C[C@H]2O[C@@](C)([C@@H]1OC)n1c3ccccc3c3c4c(c5c6ccccc6n2c5c31)C(=O)N[C@H]4O | – | – | inactive | inactive | –

The next lines start with results.

IC50 [1] [nM] | inhibition [2] [%] | Structure (SMILES) | Activity (ML-1a) | Activity (CCRF-CEM) | also measured
31 | – | Cl.NCCNC(=O)c1cccc(CNC(=O)c2cc3c(c4c2[nH]c2ccc(O)cc24)C(=O)NC3=O)c1 | inactive | inactive | fold change (FC) (HeLa): 4
46 | – | NCCCNC(=O)c1cccc(CNC(=O)c2cc3c(c4c2[nH]c2ccc(O)cc24)C(=O)NC3=O)c1 | inactive | inactive | –
22 | – | N=C(N)NCCCNC(=O)c1cccc(CNC(=O)c2cc3c(c4c2[nH]c2ccc(O)cc24)C(=O)NC3=O)c1 | inactive | inactive | –
251 | – | NCCCNC(=O)c1cccc(CNC(=O)c2cc3c(c4c2[nH]c2ccccc24)C(=O)NC3=O)c1 | inactive | inactive | –
– | 46 | O=C1NC(=O)c2c1cc(C(=O)O)c1[nH]c3ccccc3c21 | – | – | –
– | 27 | NC(=O)c1ccc(CNC(=O)c2cc3c(c4c2[nH]c2ccccc24)C(=O)NC3=O)cc1 | – | – | –
– | 1 | CC(C)(C)OC(=O)c1cc2c(c3c1[nH]c1ccccc13)C(=O)NC2=O | – | – | –
9000 | 71 | O=C1NC(=O)c2c1cc(C(=O)NCc1ccccc1)c1[nH]c3ccccc3c21 | – | – | –
235 | – | N=C(N)NCCCNC(=O)c1cccc(CNC(=O)c2cc3c(c4c2[nH]c2ccccc24)C(=O)NC3=O)c1 | inactive | inactive | –
